Measured values reported in PubChem BioAssay AID588760 (Johns Hopkins Ion Channel Center, 2011).
Active and inactive are the calls of the source.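 Rule for the calls: active = fitted dose response curve and peak inhibition of the Kir2.1 potassium channel above 30% at some dose; inactive = no dose response or no inhibition at any dose.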

molecular target: Inward rectifier potassium channel 2 (Mus musculus) (UniProt P35561); assay: off-target blockade of inward rectifier Kir2.1 – cell-based, FluxOR thallium flux, CRC round 3, selectivity assay for KCNK9 inhibitor project, SAR follow-up (AID 588760); settings: Kir2.1-expressing cells, 20 min; series mostly up to 30 µM
Procedure, shortened: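 Assay system: FluxOR-loaded Kir2.1 HEK293 cells; Also added: K2SO4/Tl2SO4 stimulus; Replicates: at least duplicate measurements per concentration; Measured by: kinetic fluorescence of thallium-sensitive dye; Incubation: dye loading 90 min RT, compound 20 min RT pre-stimulus.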

Sequence of Inward rectifier potassium channel 2 (Mus musculus) (P35561 whole entry, looked up): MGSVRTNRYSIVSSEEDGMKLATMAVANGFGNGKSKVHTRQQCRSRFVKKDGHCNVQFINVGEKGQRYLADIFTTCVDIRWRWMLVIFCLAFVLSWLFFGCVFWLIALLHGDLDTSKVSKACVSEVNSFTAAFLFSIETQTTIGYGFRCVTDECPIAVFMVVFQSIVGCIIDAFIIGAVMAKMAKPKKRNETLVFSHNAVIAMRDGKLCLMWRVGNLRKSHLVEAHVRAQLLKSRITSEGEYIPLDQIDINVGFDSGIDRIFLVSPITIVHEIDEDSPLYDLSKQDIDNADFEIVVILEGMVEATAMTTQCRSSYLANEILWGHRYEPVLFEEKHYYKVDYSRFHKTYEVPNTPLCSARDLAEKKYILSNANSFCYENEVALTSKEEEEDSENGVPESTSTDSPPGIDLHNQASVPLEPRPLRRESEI

outcome, inactive:
CC(NC(=O)c1ccco1)C1CC2CCC1C2 (stereo unspecified)
CC(C1CC2CCC1C2)n1cnnc1-c1ccco1 (stereo unspecified)
COc1ccc(C(=O)CSc2nnc(-c3ccco3)n2C(C)C2CC3CCC2C3)cc1OC (stereo unspecified)
CC(C1CC2CCC1C2)n1c(-c2ccco2)n[nH]c1=S (stereo unspecified)
CC(C1C2CCC1CC2)n1c(-c2ccco2)n[nH]c1=S (stereo unspecified)
CC(C1CC2CCC1C2)n1c(-c2ccco2)nnc1C(F)(F)F (stereo unspecified)
CC(C1CC2CCC1C2)n1c(-c2ccc(N(C)C)cc2)n[nH]c1=S (stereo unspecified)
CC(C1CC2CCC1C2)n1c(-c2cccc(N(C)C)c2)n[nH]c1=S (stereo unspecified)
CC(C1CC2CCC1C2)n1c(-c2ccccn2)n[nH]c1=S (stereo unspecified)
CC(C1CC2CCC1C2)n1c(-c2ccccc2F)n[nH]c1=S (stereo unspecified)
COc1ccccc1C(=O)Nc1cccc(NC(=O)c2cccc3ccccc23)c1
COc1cccc(C(=O)CSc2nnc(-c3ccco3)n2C(C)C2CC3CCC2C3)c1 (stereo unspecified)
CC(C)c1ccccc1C(=O)Nc1cccc(NC(=O)c2ccccc2OC(F)(F)F)c1
CC(C1CC2CCC1C2)n1c(-c2ccco2)n[nH]c1=O (stereo unspecified)
COc1cc(OC)cc(-c2n[nH]c(=S)n2C(C)C2CC3CCC2C3)c1 (stereo unspecified)
COc1cccc(-c2n[nH]c(=S)n2C(C)C2CC3CCC2C3)c1OC (stereo unspecified)
CC(C1CC2CCC1C2)n1c(-c2cccc(F)c2)n[nH]c1=S (stereo unspecified)
CC(C1CC2CCC1C2)n1c(-c2ccncc2)n[nH]c1=S (stereo unspecified)
S=c1[nH]nc(-c2ccco2)n1CC1CC2CCC1C2 (stereo unspecified)
COc1cccc(Cc2n[nH]c(=S)n2C(C)C2CC3CCC2C3)c1 (stereo unspecified)
CC(CC1CC2CCC1C2)n1c(-c2ccco2)n[nH]c1=S (stereo unspecified)
